In the library only some 3.5% were active in any assay of this set; here they are far more common.
Cneo AK release = causes C. neoformans cell lysis; adenylate kinase release luminescence, 4 h; normalised: neutral wells 0, clomiphene wells 100; lysis activity, % at 15 µM; 360,000 compounds, 0.2% hits;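 active = mean lysis activity across replicates of at least 80%, whatever share of replicates individually reach that level; inactive = mean lysis activity below 80%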
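Signal: Adenylate kinase release luminescence | Assay system: Log-phase Cryptococcus neoformans yeast cells | Input: Cells at 5 × 10^6 per mL | Buffer or medium: Fresh YPD growth medium | Compound: Single dose | Schedule: Static 4 h at 37 °C with compound, 1 h detection | Controls: Clomiphene | Read-out: Luminescence rise reflecting yeast cell lysis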
Env fusion inh = HIV envelope-mediated fusion inhibition; HeLa-JRFL Env/CEM21 cell fusion, luciferase; 360,000 compounds, 1.1% hits; AID 651610; inhibition, % at 12.3 µM;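 active = mean replicate inhibition score of at least 50 and every replicate individually at or above 50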
ERAP1 HTS inh = inhibitors of human ERAP1 aminopeptidase; Q9NZ08; recombinant ERAP1, Leu-AMC fluorescence, 60 min; inhibition, % at 10.7 µM; 340,000 compounds, 0.15% hits; AID 652197;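 active = mean replicate inhibition of at least 30%, or all replicates individually reaching that 30% level; inactive = mean below 30% and not every replicate reaching it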
Target sequence (Q9NZ08 whole entry, looked up): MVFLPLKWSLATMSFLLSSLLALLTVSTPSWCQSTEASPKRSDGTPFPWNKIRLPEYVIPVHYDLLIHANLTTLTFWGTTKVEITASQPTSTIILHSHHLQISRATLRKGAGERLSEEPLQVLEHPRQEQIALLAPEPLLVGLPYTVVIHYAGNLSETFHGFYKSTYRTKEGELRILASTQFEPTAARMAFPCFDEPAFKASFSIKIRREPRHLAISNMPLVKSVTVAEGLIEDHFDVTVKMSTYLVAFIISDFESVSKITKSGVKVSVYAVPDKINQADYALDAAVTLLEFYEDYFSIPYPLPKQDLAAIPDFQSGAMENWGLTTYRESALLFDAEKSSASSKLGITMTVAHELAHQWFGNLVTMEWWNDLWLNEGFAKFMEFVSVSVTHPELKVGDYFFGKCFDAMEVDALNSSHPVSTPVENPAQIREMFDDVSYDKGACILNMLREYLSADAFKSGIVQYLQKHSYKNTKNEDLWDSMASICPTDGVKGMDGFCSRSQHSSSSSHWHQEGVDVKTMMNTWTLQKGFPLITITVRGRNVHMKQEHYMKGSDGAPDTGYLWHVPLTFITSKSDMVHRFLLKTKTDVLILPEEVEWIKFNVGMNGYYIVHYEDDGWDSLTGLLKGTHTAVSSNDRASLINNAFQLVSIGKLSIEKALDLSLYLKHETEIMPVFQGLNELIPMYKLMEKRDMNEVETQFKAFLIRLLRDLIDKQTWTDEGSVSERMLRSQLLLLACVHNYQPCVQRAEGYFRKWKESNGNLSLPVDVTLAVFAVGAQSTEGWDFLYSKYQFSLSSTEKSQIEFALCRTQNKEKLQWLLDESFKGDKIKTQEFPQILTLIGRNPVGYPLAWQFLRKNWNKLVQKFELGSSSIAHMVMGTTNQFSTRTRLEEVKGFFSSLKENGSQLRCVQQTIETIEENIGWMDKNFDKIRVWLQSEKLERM
rRNA inh HTS = inhibitors of bacterial rRNA selective over humanized ribosomes; E. coli WT GFP vs humanized-ribosome RFP mutants, fluorescence, 24 h; hits give low values; DMSO median 0, no signal -100; GFP signal change (wild-type ribosome), % (test concentration not listed); 350,000 compounds, 1.6% hits;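 active = significant combined selectivity score with lowered wild-type GFP, culture density cut under 30%, mutant RFP and density less affected; inactive = any of these conditions unmet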
PGC1a acetyl inh = PGC1a acetylation modulation, inhibitor mode. AID 651687. U2OS PGC1a acetylation, AlphaScreen anti-acetyl-lysine; with virally co-expressed GCN5 acetyltransferase. inhibition, % at 15.6 µM. 350,000 compounds, 0.17% hits;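 active = every replicate shows inhibition of at least 40%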
FGF22 binding = binders of recombinant human FGF22 by thermal shift | Q9HCT0 | SYPRO orange fluorescence; percent of sucrose octasulfate shift, DMSO zero | activity (Tm shift, normalised), % at 9.99 µM | 340,000 compounds, 1.5% hits;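 active = mean Tm shift, scaled 0 neutral to 100 positive control, at about 1.3% or above, every replicate too, limit read from the data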
Large screens that a line does not name were inactive; [ ] = remark or other dose.

CCOC(=O)Cc1nn(Cc2ccccc2)c(=O)c2ccccc12	rRNA inh HTS -26 (no result: Cneo AK release, PGC1a acetyl inh)
COC(=O)c1nc(-c2ccc(C)cc2)oc1N(C)C	none (no result: Env fusion inh, ERAP1 HTS inh, rRNA inh HTS, FGF22 binding)
COc1ccc(C(=O)Nc2cccc(C(C)=O)c2)c(OC)c1OC	none (no result: FGF22 binding)
CC(C)NC(=O)Nc1ccc2c(c1)C(=O)N([C@@H](C)CO)C[C@@H](C)[C@@H](CN(C)S(C)(=O)=O)O2	none
C[C@H]1CN([C@@H](C)CO)C(=O)c2c(c3ccccc3n2C)-c2ccccc2CO[C@H]1CN(C)S(=O)(=O)c1cccc(C#N)c1	none (no result: Cneo AK release, Env fusion inh, ERAP1 HTS inh, PGC1a acetyl inh, FGF22 binding)
Cc1ccc(S(=O)(=O)N2CCCOC2CNC(=O)C(=O)NCCCn2ccnc2)cc1 (stereo not given)	none (no result: Cneo AK release, rRNA inh HTS, PGC1a acetyl inh)
Cc1onc(-c2c(F)cccc2Cl)c1C(=O)Nc1ccccc1N1CCOCC1	rRNA inh HTS -28 (no result: PGC1a acetyl inh)
Cc1c(N2C(=O)C(=O)/C(=C(/O)c3ccc(Br)cc3)C2c2cccnc2)c(=O)n(-c2ccccc2)n1C (stereo not given)	FGF22 binding 44 (no result: Cneo AK release)
O=C(CN1CCOCC1)N/N=C/c1ccc(-c2ccc(C(=O)O)cc2)o1	ERAP1 HTS inh 93.2 (no result: Cneo AK release)
CCOCC(=O)Nc1cc(C(=O)NCCc2ccccc2)ccc1Cl	FGF22 binding 11 (no result: Cneo AK release)
CCNC(=O)C[C@H]1CC[C@H]2[C@H](COc3ccc(NS(C)(=O)=O)cc3C(=O)N2C)O1	none
Cn1c(=O)oc2cc(S(=O)(=O)N3CCCC3)ccc21	Env fusion inh 62
O=C(c1cccnc1)N1CC(=O)N2[C@@H](CO)[C@@H](c3ccc(/C=C/c4ccccc4)cc3)[C@@H]2C1	none (no result: Cneo AK release, Env fusion inh, FGF22 binding)
O=C(NCC1CC1)c1cccc2c1C(=O)c1ccc(-c3ccc(OC(F)(F)F)cc3)cc1S2(=O)=O	none
CC(=O)Nc1ccc(S(=O)(=O)N2CCC(C(=O)c3ccc(F)cc3)CC2)cc1	none (no result: PGC1a acetyl inh)
CCCCOC(=O)C[N+](C)(C)CCOC1CC2CCC1(C)C2(C)C (stereo not given)	Env fusion inh 103.0
CCC(=O)/C=C1/Sc2ccc(OC)cc2N1CCO	FGF22 binding 43.3 (no result: Cneo AK release)
Cc1c(/C(O)=C2\C(=O)C(=O)N(CCCN(C)C)C2c2ccccc2)cnn1-c1ccccc1 (stereo not given)	PGC1a acetyl inh 81.6 (no result: Cneo AK release, FGF22 binding)
CN1CC(c2ccccc2)C2(SC(=S)N(Cc3ccco3)C2=O)C12C(=O)Nc1ccccc12 (stereo not given)	Env fusion inh 77 (no result: ERAP1 HTS inh, rRNA inh HTS, FGF22 binding)
CC(C)C[C@H]1CNC(=S)N1C[C@H]1CCCN1C[C@H](Cc1ccc(O)cc1)N1C[C@H](Cc2ccccc2)N(CC2CCCCCC2)C1=S	Env fusion inh 94.0 (no result: ERAP1 HTS inh)
CC(C)c1nnc(NC(=O)CCS(=O)(=O)c2nc(-c3cccs3)cc(C(F)(F)F)n2)s1	Env fusion inh 85.2 (no result: Cneo AK release, ERAP1 HTS inh, rRNA inh HTS, FGF22 binding)
COc1ccc(NC(=O)N(C)C[C@H]2OCCCC[C@@H](C)Oc3ccc(NC(=O)c4ccncc4)cc3C(=O)N([C@H](C)CO)C[C@@H]2C)cc1	none (no result: ERAP1 HTS inh)
O=c1[nH]nc(SCc2nc3ccccc3s2)n1C1CC1	FGF22 binding 43
Cc1cccc(NC(=O)c2nc[nH]c2C(=O)N(C)CCO)c1	rRNA inh HTS -40 (no result: Cneo AK release, PGC1a acetyl inh)
CCC(=O)NC(C)c1cc(Cl)c2cccnc2c1O (stereo not given)	none (no result: PGC1a acetyl inh)
O=C(C[C@H]1C[C@@H]2c3cc(NC(=O)C4CCC4)ccc3O[C@@H]2[C@@H](CO)O1)NCC(F)(F)F	Env fusion inh 88.3[16.7 µM] (no result: FGF22 binding)
Cc1ccc(/C=N/n2cnnc2)s1	none (no result: ERAP1 HTS inh, rRNA inh HTS, FGF22 binding)
Cc1cc2c([nH]c3ccccc32)c2c1OC(C)(C)C=C2	none (no result: Env fusion inh, rRNA inh HTS)
CCOC(=O)C1CCCN(S(=O)(=O)c2nc3nc(C)cc(C)n3n2)C1 (stereo not given)	none (no result: PGC1a acetyl inh)
Cc1nc2ccccc2nc1N1CCCC1	none (no result: ERAP1 HTS inh)
COc1ccccc1CNC(=O)c1cc(-c2ccccc2C)n(CC2CC(c3cccc([N+](=O)[O-])c3)=NO2)n1 (stereo not given)	Env fusion inh 60
O=C(Cc1ccccc1)N[C@H]1C=C[C@@H](CC(=O)N2CCOCC2)O[C@H]1CO	Cneo AK release 93.2
O=C(C1CCC(CNc2nc(=S)[nH]c3ccccc23)CC1)N1CCN(c2ccccn2)CC1 (stereo not given)	Env fusion inh 65 (no result: ERAP1 HTS inh, rRNA inh HTS, FGF22 binding)
O=C(COc1ccc2ccccc2c1Br)N1CCCC1	rRNA inh HTS -26.0
CC(CCN1CCC(CN2C(=S)NCC2Cc2ccccc2)CC1)c1ccccc1 (stereo not given)	Env fusion inh 66.3
Cc1cc(CNC(=O)c2cc(COc3c(F)cccc3F)on2)nn1C	FGF22 binding 44 (no result: Cneo AK release, PGC1a acetyl inh)
CCCCCCc1c(C)c2ccc(OCC(=O)N[C@@H](Cc3ccccc3)C(=O)O)cc2oc1=O	ERAP1 HTS inh 32 (no result: Env fusion inh, rRNA inh HTS, FGF22 binding)
CCNC(=O)C1(C)CCCN(C(=O)c2sc(-c3ccccc3)nc2C)C1 (stereo not given)	FGF22 binding 43.0 (no result: Env fusion inh, PGC1a acetyl inh)
CC(C)(C)c1ccc(-n2ncc3c2CCCC3NC(=O)CCN2CCCCC2=O)cc1 (stereo not given)	none (no result: PGC1a acetyl inh)
COc1ccc(C(=O)Nc2nc(CC(=O)NCCc3cccc(OC)c3)cs2)cc1	none (no result: Cneo AK release, PGC1a acetyl inh)
COc1ccc(COC(=O)NC2CCN(S(=O)(=O)c3ccc(OC)cc3)CC2)cc1	Env fusion inh 56 (no result: ERAP1 HTS inh, rRNA inh HTS, FGF22 binding)
C[C@H]1CN([C@@H](C)CO)C(=O)c2cc(/C=C/c3ccccc3)cnc2O[C@H]1CN(C)C(=O)c1cnccn1	none
Cc1ccc(N=C2C(=O)Nc3c(C)cccc32)cc1	none (no result: ERAP1 HTS inh)
C[C@@H]1CN([C@H](C)CO)S(=O)(=O)c2ccc(C#Cc3ccc(F)cc3)cc2O[C@H]1CN(C)S(=O)(=O)c1ccc(F)cc1	none
Cc1ccc(NC(=O)[C@@H]2CCCN2S(=O)(=O)c2ccccc2C(F)(F)F)cc1S(=O)(=O)N1CCOCC1	Env fusion inh 57 (no result: Cneo AK release, ERAP1 HTS inh, rRNA inh HTS, PGC1a acetyl inh, FGF22 binding)
CCn1c(CNc2cccc(C(F)(F)F)c2)n[nH]c1=S	FGF22 binding 43 (no result: Cneo AK release, PGC1a acetyl inh)
CO[C@@H]1CN(C)C(=O)c2ccc(NS(=O)(=O)c3ccc(Cl)cc3)cc2OC[C@@H](C)N(C(=O)NC(C)C)C[C@@H]1C	none (no result: Env fusion inh)
C[C@@H]1CN([C@@H](C)CO)C(=O)Cc2cc(NC(=O)C3CCCCC3)ccc2O[C@@H]1CN(C)Cc1ccccc1	none (no result: Env fusion inh)
O=c1[nH]c(C2CCN(S(=O)(=O)c3ccc4c(c3)OCCO4)CC2)nc2c1nnn2Cc1ccccc1F	rRNA inh HTS -28 (no result: PGC1a acetyl inh)
COc1ccc(S(=O)(=O)N2CCOC2CNC(=O)C(=O)NCc2ccco2)cc1C (stereo not given)	none
CC(=O)Nc1ccc(/C(N=Nc2ccccc2)=N/N=C(N)N)cc1	rRNA inh HTS -20 (no result: Cneo AK release, PGC1a acetyl inh)
Cc1ccc2nc(-c3ccc(Br)cc3)cc(C(=O)NCC3CCCO3)c2c1 (stereo not given)	none (no result: rRNA inh HTS)
Cc1cccc(Oc2nccc(C(F)(F)F)c2C(=O)Nc2ccc(F)cc2F)c1	PGC1a acetyl inh 84.9 (no result: Cneo AK release, ERAP1 HTS inh, FGF22 binding)
CCc1ccc(S(=O)(=O)Nc2ccc(O)c3c(=O)cc(-c4ccccc4Cl)oc23)cc1	FGF22 binding 18.7 (no result: ERAP1 HTS inh)
CSc1nsc(SCC(=O)Nc2nc3ccccc3s2)n1	FGF22 binding 44
NNC(=O)c1cc(-c2cccs2)nc2ccccc12	none (no result: Cneo AK release, ERAP1 HTS inh, PGC1a acetyl inh)
C/C(=N\NC(=O)c1cc(O)ccc1O)c1cccc(NC(=O)c2ccc(Cl)cc2)c1	rRNA inh HTS -26 (no result: PGC1a acetyl inh)
N#C/C(=C\c1cccnc1)C(=O)Nc1ccc(C(=O)O)cc1	FGF22 binding 43 (no result: Cneo AK release)
Cc1cc(C2=NNC(=NCCc3ccccc3)SC2)c(C)n1CC1CCCO1 (stereo not given)	none
CSc1nc(SC(C)C(=O)O)c2c3c(sc2n1)COC(C)(C)C3 (stereo not given)	rRNA inh HTS -23
Cc1csc(NC(=O)CSCC(=O)O)c1-c1nc2ccccc2s1	rRNA inh HTS -51 (no result: Cneo AK release)
Cc1c(C)c2ccc(OCC(=O)NC3CCN(Cc4ccccc4)CC3)cc2oc1=O	none
OCCCNc1ncnc2c1ncn2[C@H]1CN(Cc2ccc(Cl)cc2)C[C@@H](CO)O1	none (no result: rRNA inh HTS, PGC1a acetyl inh)
CSCCC(NS(=O)(=O)c1ccccc1)C(=O)OCc1nc2ccsc2c(=O)[nH]1 (stereo not given)	none (no result: Env fusion inh, PGC1a acetyl inh)
O=C(C[C@H]1CC[C@H]2[C@@H](COC[C@@H](O)CN2S(=O)(=O)c2ccc(Cl)cc2)O1)N[C@@H]1CCN(Cc2ccccc2)C1	none (no result: Env fusion inh)

Compound activity: PubChem, Broad Institute
